Published values from different studies.
Protocols differ between the studies behind these lines.
Target: Receptor-interacting serine/threonine-protein kinase 2 (RIPK2, Homo sapiens, UniProt O43353)

Compound | test | setting | remaining binding
COc1cnc(Nc2cccc(S(N)(=O)=O)c2)nc1N1CCN(c2ccccc2)C(=O)C1 | binding, competition with immobilised ligand | 1 µM | 100%
O=C(NCCCN1CCOCC1)c1ccc(Nc2ncc(Cl)c(-c3ccc(Cl)s3)n2)cc1 | binding, competition with immobilised ligand | 1 µM | 100%
CC(=O)C1=C(C)N(c2cccc(C(F)(F)F)c2)C(=O)N[C@@H]1c1ccc(C#N)nc1 | cell-free assay, competition with immobilised ligand | 1 µM | 98.7%
O=C(c1ccc(Nc2nccc(-c3cc4ccccc4s3)n2)cc1)N1CCC(N2CCCC2)CC1 | binding, competition with immobilised ligand | 1 µM | 79%
C=CC(=O)N1CCC(C(=O)NCC(=O)N2CCN(c3nc(-c4cnc(N)nc4C(F)F)nc(N4CCOCC4)n3)CC2)CC1 | binding, competition with immobilised ligand | 1 µM | 100%
N[C@H]1CCN(c2nccc(-c3cnn4ncccc34)n2)C1 | binding | 1 µM | 100%
Cc1c[nH]c2nccc(Oc3c(F)cc(Nc4cc(Cl)nc(N)n4)cc3F)c12 | cell-free assay, competition with immobilised ligand | 0.1 µM | 92%
CC1CCCN1c1nccc(-c2cnn3ncccc23)n1 (stereo not shown) | binding | 1 µM | 89%
O=C(c1ccc(Nc2ncc(Cl)c(-c3ccc(Cl)s3)n2)cc1)N1CCC(N2CCCC2)CC1 | binding, competition with immobilised ligand | 1 µM | 89%
CN(c1nccc(-c2cnn3ncccc23)n1)C1CC1 | binding | 1 µM | 87%
O=C(NCc1ncc(C(F)(F)F)cc1Cl)c1ccc2c(c1)C1(CCS(=O)(=O)CC1)[C@H](C1CC1)N2S(=O)(=O)c1ccc(F)cc1 | cell-free assay, competition with immobilised ligand | 1 µM | 100%
CCN1CCN(Cc2ccc(C(=O)Nc3ccc(C)c(Oc4ccc5c(c4)CC(=O)N5)c3)cc2C(F)(F)F)CC1 | binding, competition with immobilised ligand | 1 µM | 100%
c1cnn2ncc(-c3ccnc(N4CCC45COC5)n3)c2c1 | binding | 1 µM | 78%
c1ccc(N2CCN(Cc3nc4ccccc4[nH]3)CC2)nc1 | binding, competition with immobilised ligand | 1 µM | 100%
CN(C)c1nccc(-c2cnc3ncccn23)n1 | binding | 1 µM | 98%
Nc1ncc2c(n1)-c1c([nH]c3ccc(C#CC4CC4)cc13)CCCC2 | binding, competition with immobilised ligand | 1 µM | 100%
O=C(NCC1CCOCC1)c1n[nH]cc1NC(=O)c1c(F)cccc1F | binding, competition with immobilised ligand | 1 µM | 100%
FC(F)(F)Oc1cccc(-c2cnc3ccc(-c4ccncc4)nn23)c1 | binding, competition with immobilised ligand | 5 µM | 42%
CO[C@H]1CC[C@H](CNc2ccc(S(=O)(=O)NC(=O)c3ccc(N4CCN(CC5=C(c6ccc(Cl)cc6)CC(C)(C)CC5)CC4)cc3Oc3cnc4[nH]ccc4c3)cc2[N+](=O)[O-])CC1 | cell-free assay, competition with immobilised ligand | 1 µM | 85%
CN(C)c1nccc(-c2cnn3ncccc23)n1 | binding | 1 µM | 100%
CN(C)C(=O)Cn1cc(-c2nc(C3(c4ccc(-c5cnc(N)nc5)cc4)CC3)no2)cn1 | cell-free assay, competition with immobilised ligand | 1 µM | 100%
C[C@H]1CCN(c2nccc(-c3cnn4ncccc34)n2)C1 | binding | 1 µM | 95%
